Screening results: PubChem BioAssay, The Scripps Research Institute Molecular Screening Center
FID counter: fluorescent intercalator displacement, NS3 helicase counter-screen. DNA fluorescent intercalator displacement, fluorescence. inhibition, % at 7.9 µM. 0.17% of 290,000 active; in the data active = inhibition above about 37%;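 note: 0% = vehicle and 100% = reference compound; higher means more ethidium bromide displaced from hairpin DNA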
IMP-1 inh: blocks Pseudomonas aeruginosa IMP-1 metallo-beta-lactamase | purified IMP-1, nitrocefin hydrolysis, epi-absorbance fluorescence | inhibition, % at 5.6 µM | 0.45% of 290,000 active | AID 1556;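 active = inhibition above the mean plus 3 SD of all compounds in the same screening run, cut at about 4.5% in these data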;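 note: 0% = IMP-1 with DMSO and 100% = DMSO wells lacking enzyme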
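System: purified IMP-1 / Input: IMP-1 dispensed at 0.2 nM / Medium: 50 mM HEPES pH 7.1, 50 µM ZnSO4, 0.05% Brij 35 / Timing: 15 min enzyme–compound preincubation, then 25 min nitrocefin reaction, 25 °C / Technique: plate fluorescence quenching by hydrolysis product, ex 480/em 530 nm / Repeats: singlicate testing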
HCV NS3 hel inh: blocks Hepatitis C virus NS3 helicase unwinding; NS3 helicase DNA unwinding, Cy5 molecular beacon fluorescence; inhibition, % at 10.9 µM; 0.56% of 290,000 active;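 active = inhibition above the mean of all tested compounds plus 3 SD, set per campaign, cut at about 35% in these data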;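 note: 0% = DMSO wells and 100% = thioflavine S control wells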
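Compound dosing – single dose, 10.9 µM nominal final, DMSO 0.8% final · System – NS3 helicase fragment of HCV · Buffer or medium – MOPS pH 6.5, MgCl2, DTT, Tween20, BSA · Signal – Cy5 beacon fluorescence read at start and 1 h · Also added – annealed dual-labelled DNA beacon duplex, ATP-started · Schedule – 1 h at 25 °C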
VIM-2 inhibitor: blocks Pseudomonas aeruginosa VIM-2 metallo-beta-lactamase. AID 1527. 0.89% of 290,000 active. purified VIM-2, nitrocefin hydrolysis, epi-absorbance fluorescence. inhibition, % at 5.6 µM;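 active = inhibition above the mean of all tested compounds plus 3 SD, cutoff set per screening run, cut at about 7.5% in these data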;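 note: red hydrolysis product quenches plate fluorescence so inhibitors raise well fluorescence; 0% = enzyme with DMSO and 100% = DMSO without enzyme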
Starred values were filed as active, the others as inactive; ! = not confirmed by another sample. Sampled rows, rich in hits. Any-hit rate of the full collection: about 1.9%.

SMILES	FID counter	IMP-1 inh	HCV NS3 hel inh	VIM-2 inhibitor
O=C(c1ccccc1)N1N=C(C(F)(F)F)CC1(O)c1ccc(F)cc1 (configuration not stated)	-27	-4	24	-2
COc1ccc(-c2cc(-c3ccccc3)nc(N3CCCC3)n2)cc1OC	-20	4.8*	21	-2
COc1ccc(CC(=O)Nc2ccc(S(=O)(=O)Nc3nc(C)cc(C)n3)cc2)cc1	-11	1	2	-2
Cc1cnc(NC(=O)c2c(-c3ccccc3)noc2C)s1	-11	-2	-16	-2
COc1ccc(C(=O)NC(Nc2ccccc2)C(Cl)(Cl)Cl)cc1 (configuration not stated)	1	-1	-6	3
COCCOn1c(SCCOC)nc2ccccc2c1=O	-10	-2	1	-1
COc1ccc(NC(=O)NNC(=O)c2ccc(-c3ccccc3)cc2)c(OC)c1	-31	-2	1	-4
Cc1ccc2c(c1)c1c3n2CCN(CC(O)CNC(C)C)C3CCC1 (configuration not stated)	45*	1	-29	6
C/C(=C\C(=O)c1ccccc1)Nc1ccc2c(c1)OCO2	2	-3	0	-3
COc1cc(CN2CCC(n3nccc3NC(=O)c3ccccc3OC)CC2)ccc1F	10	-3	1	-4
O=c1cc(-c2ccccc2Cl)oc2ccc([N+](=O)[O-])c(O)c12	-1	-2	5	-3
COc1ccc(/C=C/c2nc(C#N)c(NCCN(C)C)o2)cc1OC	9	-3	2	10*
O=C(Nc1ccccc1N1CCN(C(=O)c2ccccc2)CC1)c1ccc(Cl)cc1	-32	-3	-2	0
Cc1ccccc1CSc1nnc([C@@H]2CCCN2)o1	-2	5.7*	3	0
CCC1=C/C(=C/N(C)c2ccccc2)C(=O)S1	-3	6.1*	13	3
COc1cccc(NC(=O)CN2CCN(C(=O)c3ccco3)CC2)c1	-17	-4	7	0
Cc1c(OCC(=O)N2C[C@H]3C[C@@H](C2)c2cccc(=O)n2C3)ccc2c3c(c(=O)oc12)CCCC3	-32	-3	8	6
Cc1ccc(CC(CC(=O)O)C(=O)NCc2ccccc2)cc1 (configuration not stated)	-4	-4	-2	-3
Nc1cc(=O)nc(SCC(=O)N2CCN(c3ccccc3)CC2)n1-c1ccc(F)cc1	-38	-3	3	-2
CCCCn1c(CCn2nc(C)c(Br)c2C)n[nH]c1=S	-21	1	3	8.1*
COc1cc(CNCCO)cc(Br)c1OCc1ccccc1Cl	36	-2	-44	2
O=C(O)c1cccc(Nc2nc(-c3cc4ccccc4oc3=O)cs2)c1	-26	6.2*	21	1
Cc1cc(N2CCN(c3ccccn3)CC2)n2nc(C)nc2n1	-8	-1	-1	10*
c1ccc(CSc2ccc(-c3ccccn3)nn2)nc1	-4	-7	-2	-2
COc1ccc(OC)c(Nc2cc(C(=O)NCCCN3CCOCC3)c3ccccc3n2)c1	41*	-6	-49	-1
SMILES	FID counter	IMP-1 inh	HCV NS3 hel inh	VIM-2 inhibitor
O=C(NCCc1ccccn1)c1cc(-c2cccc3ccccc23)nc2ccccc12	-19	-4	-13	-3
COc1cccc2c1-c1c(O)cccc1C2=O	11	-1	7	11*
COc1ccc(N2CCN(C(=O)Cc3ccc(S(=O)(=O)N4CCOCC4)s3)CC2)cc1	-17	2	4	1
NS(=O)(=O)c1ccc(NC(=O)COC(=O)COc2cccc(C(F)(F)F)c2)cc1	0	-2	-2	-1
N=C1C(c2nc(-c3ccc(Cl)cc3)cs2)=C(O)CN1CCCN1CCOCC1	30	-3	-81	14*
COc1ccc(-c2cc(C(=O)NCCCN3CCOCC3)c3cc(C(C)C)ccc3n2)cc1	37*	-1	-86	0
O=C(NC1CC1)C1CCN(c2nc3ccccc3s2)CC1	-10	-3	2	-5
Cc1ccc(S(=O)(=O)NCc2ccc(C(=O)NCCN(Cc3ccccc3)C(C)C)cc2)cc1	39*	-1	-32	0
CCOC(=O)c1cnc2c(Cl)cc(Cl)cc2c1NCCCN1CCOCC1	-3	-2	6	6
COc1cc(C(=O)NC(=S)Nc2ccc([N+](=O)[O-])cc2)cc(OC)c1OC	1	4.6*	8	-1
O=C(Nc1ccc(Cl)cc1)OCc1cn(-c2ccccc2)nn1	-19	7.5*	10	-3
O=C(CSc1nc2ccsc2c(=O)n1CC1CCC(C(=O)O)CC1)c1ccc(Cl)cc1 (configuration not stated)	-35	14*	18	-1
COc1ccc(NC(=O)NNC(=O)c2ccc(-c3ccccc3)cc2)cc1	-15	4.9*	9	-1
CCn1c2ccc(C)cc2c2nnc(SCCN3CCOCC3)nc21	-21	-2	13	11*
COc1cc2c(cc1NC(=O)C(C)OC(=O)c1ccc(S(=O)(=O)Nc3ccccc3Cl)cc1)oc1ccccc12 (configuration not stated)	1	1	6	1
CC(=O)NNC(=O)c1sc(=S)n2c1[nH]c(=O)c1sccc12	-1	-1	1	23*
COc1ccc(NS(=O)(=O)c2ccc(OC)c(OC)c2)cc1OC	5	-4	5	-1
O=C(O)CCCNc1cc(N2CCC3(CC2)OCCO3)c2noc3c2c1C(=O)c1ccccc1-3	-27	-1	37*	1
CCCCNC(=O)CS(=O)Cc1nc(-c2cccs2)oc1C (configuration not stated)	-2	6.1*	7	-1
Cc1sc2nc(CSc3cccc(C(F)(F)F)c3)[nH]c(=O)c2c1C	-2	-3	2	0
CC1CC(C)CN(CCCNC(=O)c2cc3c(=O)[nH]c4ccccc4c3n2C)C1 (configuration not stated)	8	-2	-4	12*
O=Cc1cc2ccccc2nc1SCc1ccc(Cl)c(Cl)c1	1	4.7*	-8	-1
Cn1c(=O)c(NC2CCCCC2)c2c3c(cccc31)C(=O)c1ccccc1-2	0	5.9*	-2	7
NC(=O)c1sc(=S)n2c1[nH]c(=O)c1sccc12	-2	-1	3	8.2*
Cc1ccc2cc3cc(C(=O)NCCCN4CCCC4)oc3nc2c1	-22	0	-31	4
SMILES	FID counter	IMP-1 inh	HCV NS3 hel inh	VIM-2 inhibitor
CC1=NOC(=O)/C1=C\c1ccc(-c2ccc(Cl)cc2Cl)o1	3	-2	37*	-1
[NH-]c1ncnc2c1N=C[N+]2=CC=CCO	-2	-3	-7	-1
C=C1c2cc(OC)ccc2NC(=O)N1CC	15	5.8*	7	2
COc1ccc(S(=O)(=O)Nc2ccc(F)c(F)c2)cc1Cl	4	4.6*	-13	0
O=C(Nc1ccc(N2CCCC2)cc1)c1cccc(-c2cc3ccccc3oc2=O)c1	4	-3	-21	0
CS(=O)(=O)Nc1ccc(-c2n[nH]c(=S)n2-c2ccccc2)cc1	-6	-3	-2	8.2*
O=S(=O)(NCCO)c1ccc2c(c1)Cc1cc(S(=O)(=O)NCCO)ccc1-2	0	-3	12	1
CCN1CCCC1CNC(=O)c1cc2c(C)nc3ccccc3c2o1 (configuration not stated)	13	1	6	8.2*
